Source: article PMC11253529 (iScience, 2024)
Like-named read-outs stand apart in the source and are kept apart here.

Tests used:
M. smegmatis ATCC607 = settings: MHII medium; previously determined values; ref Krämer et al.[35]; cited from earlier work
E. coli ATCC35218 = settings: previously determined values, ref Krämer et al.[35], cited from earlier work
C. albicans FH2173 = settings: MHII medium; previously determined values; ref Krämer et al.[35]; cited from earlier work
A. flavus ATCC9170 = settings: MHII medium; previously determined values; ref Krämer et al.[35]; cited from earlier work
[1] = test system: S. aureus (MRSA) ATCC33592; settings: MHII medium; previously determined values; ref Krämer et al.[35]; cited from earlier work
intracellular Ca^2+ = test: Intracellular Ca2+ induction assay; type: cell-based, human; settings: 2.5 μg/mL; Fluo-8 pre-treated HEK293T cells; fluorescence imaging; n = 3
Summary of the method: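 HEK293T cells (2 × 10^4/well, poly-D-lysine plates) were cultured 24 h at 37°C, then loaded with 4 μM Fluo-8-AM in HBSS for 1 h at 37°C and switched to HBSS. After peptide addition, confocal high-content images were taken every second for 20 s. Cells above a fluorescence threshold set from pre-treatment cells were counted against untreated cells. The positive control was 5 μM ionomycin.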

P. aeruginosa ATCC27853 = settings: MHII medium, previously determined values, ref Krämer et al.[35], cited from earlier work
pea aphids = settings: feeding assay; cited from earlier work

Substance | MIC, M. smegmatis ATCC607 (M. smegmatis ATCC607) [µM] | MIC, E. coli ATCC35218, MHC medium (in brackets) (E. coli ATCC35218) | MIC, E. coli ATCC35218, MHII medium (E. coli ATCC35218) | MIC, C. albicans FH2173 (C. albicans FH2173) [µM] | MIC, A. flavus ATCC9170 (A. flavus ATCC9170) [µM] | MIC, S. aureus (MRSA) ATCC33592 [1] [µM] | Induction of intracellular Ca^2+ levels (intracellular Ca^2+) | MIC, P. aeruginosa ATCC27853 (P. aeruginosa ATCC27853) [µM] | Insecticidal activity in aphid feeding assays (pea aphids) | MIC, P. aeruginosa ATCC27853 (P. aeruginosa ATCC27853; listed as checacin 1)
FLPAIYKQIQKKRK-Amidation [Checacin 1^12−25] | >50 | >50 (>50) μM | >50 (>50) μM | >50 | >50 | >50 | the only exceptions | >50 | – | –
FFGAIAKLAMKFLPAIYKQIQ [Checacin 1^1−21] | >50 | >50 (>50) μM | >50 (>50) μM | >50 | >50 | 12.5 | – | >50 | – | –
FFGAIAKLAMK [Checacin 1^1−11] | >50 | >50 (>50) μM | >50 (>50) μM | >50 | >50 | >50 | the only exceptions | >50 | – | –
FFGAIAKLAMKFLPAIYKQIQKKRK-Amidation [Checacin 1] | 25 | 1.6 µM | – | 6.25 | 50 | 1.56 | – | 12.5 | insecticidal activity in aphid feeding assays, but only after 72 h | inhibited to various degrees
